Experimental data published in ChEMBL document CHEMBL1122156, “A comparison of the inhibitory action of 5-(substituted-benzyl)-2,4-diaminopyrimidines on dihydrofolate reductase from chicken liver with that from bovine liver” (J Med Chem, 1982).
Each block holds one compound with its values, some of them ahead of it.

How the values were obtained:
[1] = target: T1, Dihydrofolate reductase (Gallus gallus) (UniProt P00378)
T1 sequence (whole entry): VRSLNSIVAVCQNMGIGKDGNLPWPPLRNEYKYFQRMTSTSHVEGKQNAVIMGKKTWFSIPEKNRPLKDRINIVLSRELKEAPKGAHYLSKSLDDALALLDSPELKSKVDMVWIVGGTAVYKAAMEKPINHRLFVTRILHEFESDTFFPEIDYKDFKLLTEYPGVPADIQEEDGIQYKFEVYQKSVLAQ

[2] = target: T2, Dihydrofolate reductase (Bos taurus) (UniProt P00376)
T2 sequence (whole entry): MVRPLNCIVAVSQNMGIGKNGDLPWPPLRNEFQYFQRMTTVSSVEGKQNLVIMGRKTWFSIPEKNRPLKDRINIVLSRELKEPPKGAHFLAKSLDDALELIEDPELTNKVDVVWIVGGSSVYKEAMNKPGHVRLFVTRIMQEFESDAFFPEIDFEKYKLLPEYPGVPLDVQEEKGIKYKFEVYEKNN

[3] = target: T1, Dihydrofolate reductase (Gallus gallus); experiment: Inhibitory activity against chicken Dihydrofolate reductase at pH 7.2.
How it was run: (§1)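 DHFR from chicken liver and from bovine liver, each assayed at pH 7.2 by the group's earlier-reported inhibition procedure. Potency is expressed as an apparent inhibition constant, reported as log(1/Ki app).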

[4] = target: T2, Dihydrofolate reductase (Bos taurus); experiment: Inhibitory activity against bovine liver Dihydrofolate reductase at pH 7.2.
How it was run: as §1

Compound: COCCOc1c(OC)cc(Cc2cnc(N)nc2N)cc1OC
Log 1/Ki app [1]: 3.64

Compound: CC(=O)Nc1ccc(Cc2cnc(N)nc2N)cc1
Log 1/Ki app [1]: 4.26

Compound: CN(C)c1ccc(Cc2cnc(N)nc2N)cc1
Log 1/Ki app [1]: 4.01

Compound: CCCCOCc1cccc(Cc2cnc(N)nc2N)c1
Log 1/Ki app [1]: 5.17

Compound: CCCCCCCOc1ccc(Cc2cnc(N)nc2N)cc1
Log 1/Ki app [4]: 5.45

Compound: Nc1ncc(Cc2cc(O)cc(O)c2)c(N)n1
Log 1/Ki app [4]: 3.39

Compound: COc1ccc(Cc2cnc(N)nc2N)cc1OC
Log 1/Ki app [1]: 4.46 | Log 1/Ki app [2]: 5.66

Compound: COc1ccc(Cc2cnc(N)nc2N)cc1C(F)(F)F
Log 1/Ki app [1]: 4.99

Compound: Nc1ncc(Cc2ccc([N+](=O)[O-])cc2)c(N)n1
Log 1/Ki app [1]: 4.37

Compound: Nc1ncc(Cc2ccc(OC(F)(F)F)cc2)c(N)n1
Log 1/Ki app [1]: 4.26 | Log 1/Ki app [2]: 5.42

Results, then the compound that gave them:

Log 1/Ki app [1]: 4.79 | Log 1/Ki app [2]: 6.15
Compound: Nc1ncc(Cc2cccc(I)c2)c(N)n1

Log 1/Ki app [1]: 4.7
Compound: Nc1ncc(Cc2cccc(F)c2)c(N)n1

Log 1/Ki app [3]: 4.83 | Log 1/Ki app [4]: 5.58
Compound: COCCOc1cccc(Cc2cnc(N)nc2N)c1

Log 1/Ki app [1]: 4.79
Compound: Nc1ncc(Cc2ccc(F)cc2)c(N)n1

Log 1/Ki app [1]: 5.01
Compound: Nc1ncc(Cc2cccc(Cl)c2)c(N)n1

Log 1/Ki app [1]: 4.71
Compound: Nc1ncc(Cc2ccccc2)c(N)n1

Log 1/Ki app [1]: 4.72
Compound: Cc1cccc(Cc2cnc(N)nc2N)c1
